From PMC5629133 (Drugs in R&D, 2017)
Where two headings read alike, the source gives them in different places.

Columns and labels:
human AGP variants = details: cited from earlier work; for Binding to AGP: used as positive controls
AGP F1/S variants = AGP F1/S variants (Homo sapiens, UniProt P02763); test: Effect of other drugs on binding of tamsulosin to human AGP
Outline: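 Commercial human AGP was mixed with unlabelled tamsulosin (40–500 μM solutions added), [3H]tamsulosin, and test compound at 9.62, 19.2 and 48.1 μM, then incubated for 15 min at 37 °C. Ultrafiltration used a 5000 MW cut-off at 2000×g for 5 min at 37 °C. Mixture and filtrate were counted by liquid scintillation. Ki was fitted by non-linear least squares to a competitive inhibition model with non-specific binding held constant.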

AGP F1/S variant mixture = AGP F1/S variant mixture (Homo sapiens, UniProt P02763); test: Screening: S-warfarin binding with drug at 100-fold concentration; details: drug at 100-fold concentration of marker
Outline: (§1)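 Radiolabelled S-disopyramide or S-warfarin binding to human AGP was measured with and without test compound at 100-fold the marker concentration. Incubation was 15 min at 37 °C, followed by ultrafiltration at 2000×g and scintillation counting. Marker binding remaining at 100-fold inhibitor was taken as non-specific. Compounds cutting specific binding by more than 70% went forward to quantitative analysis.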

AGP A variant = AGP A variant (Homo sapiens, UniProt P19652); test: Screening: S-disopyramide binding with drug at 100-fold concentration; details: drug at 100-fold concentration of marker
Outline: as §1

[1] = target: AGP F1/S variant mixture (S-warfarin binding site) (Homo sapiens, UniProt P02763); test: Competitive inhibition of S-warfarin binding to human AGP by ultrafiltration; details: among the drugs tested
Outline: (§2)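 Human AGP was incubated with radiolabelled S-warfarin or [3H]S-disopyramide, with a series of unlabelled marker levels and test compound at 9.62, 19.2 and 48.1 μM, for 15 min at 37 °C. Ultrafiltration ran at 2000×g for 5 min at 37 °C, with a 30,000 MW cut-off for disopyramide. Mixture and filtrate radioactivity were counted by scintillation. Ki came from a non-linear least-squares competitive inhibition model with a constant non-specific binding term.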

[2] = target: AGP A variant (S-disopyramide binding site) (Homo sapiens, UniProt P19652); details: among the drugs tested
Outline: as §2

For CN(C)CCCN1c2ccccc2Sc2ccc(Cl)cc21 [chlorpromazine], the “AGP variant to which the drug binds” value (human AGP variants; separate AGP variants) is listed as “to both variants”.

With CC[C@H]1OC(=O)[C@H](C)[C@@H](O[C@H]2C[C@@](C)(OC)[C@@H](O)[C@H](C)O2)[C@H](C)[C@@H](O[C@@H]2O[C@H](C)C[C@H](N(C)C)[C@H]2O)[C@](C)(O)C[C@@H](C)C(=O)[C@H](C)[C@@H](O)[C@]1(C)O [Erythromycin] the “Effect on binding of tamsulosin” value (AGP F1/S variants) was “significantly decreased”, the “Inhibition of binding of warfarin” value (AGP F1/S variant mixture) was “markedly inhibited” and the “Inhibition of binding of S-disopyramide” value (AGP A variant) was “markedly inhibited”.

For CC(=O)CC(c1ccccc1)c1c(O)c2ccccc2oc1=O (centres unmarked) [warfarin], the “Effect on binding of tamsulosin” value (AGP F1/S variants) is given as “significantly decreased” and the “AGP variant to which the drug binds” value (human AGP variants; separate AGP variants) is given as “to an F1/S variant mixture”.

In the case of COC(=O)C1=C(C)NC(C)=C(C(=O)OCCN(C)Cc2ccccc2)C1c1cccc([N+](=O)[O-])c1 (centres unmarked) [Nicardipine], the “Binding affinity for the AGP F1/S variant mixture (S-warfarin binding site)” value (shortened to “Binding affinity … (S-warfarin binding site)”) [1] was “relatively high”, the “Inhibition of binding of warfarin” value (AGP F1/S variant mixture) was “markedly inhibited” and the “Inhibition of binding of S-disopyramide” value (AGP A variant) was “markedly inhibited”.

In the case of Clc1ccc(COC(Cn2ccnc2)c2ccc(Cl)cc2Cl)c(Cl)c1 (centres unmarked) [Miconazole], the “Inhibition of binding of warfarin” value (AGP F1/S variant mixture) was “markedly inhibited” and the “Inhibition of binding of S-disopyramide” value (AGP A variant) was “markedly inhibited”.

In the case of COc1ccccc1OCCNCC(O)COc1cccc2[nH]c3ccccc3c12 (centres unmarked) [Carvedilol], the “Effect on binding of tamsulosin” value (AGP F1/S variants) was “significantly decreased”.

In the case of COc1ccc(Cl)cc1C(=O)NCCc1ccc(S(=O)(=O)NC(=O)NC2CCCCC2)cc1 [Glibenclamide], the “Inhibition of binding of S-disopyramide” value (AGP A variant) was “specifically inhibited”.

In the case of CN(C)CCC=C1c2ccccc2CCc2ccccc21 [amitriptyline], the “Binding to AGP” value (human AGP variants) is listed as “bind strongly to AGP” and the “Inhibition of binding of S-disopyramide” value (AGP A variant) is listed as “specifically inhibited”.

For COc1ccc([C@@H]2Sc3ccccc3N(CCN(C)C)C(=O)[C@@H]2OC(C)=O)cc1 [diltiazem], the “Inhibition of binding of S-disopyramide” value (AGP A variant) was “specifically inhibited”.

In the case of CN(C)CCCN1c2ccccc2CCc2ccccc21 [imipramine], the “AGP variant to which the drug binds” value (human AGP variants; separate AGP variants) is listed as “bind specifically to the A variant” and the “Binding to AGP” value (human AGP variants) is listed as “bind strongly to AGP”.

In the case of CCC(C)(C)C(=O)O[C@H]1C[C@@H](C)C=C2C=C[C@H](C)[C@H](CC[C@@H]3C[C@@H](O)CC(=O)O3)[C@H]21 [Simvastatin], the “Binding affinity … (S-warfarin binding site)” value [1] was “relatively high”, the “Inhibition of binding of warfarin” value (AGP F1/S variant mixture) was “markedly inhibited” and the “Inhibition of binding of S-disopyramide” value (AGP A variant) was “markedly inhibited”.

For CCN(CC)CCCN(c1ccccc1)C1Cc2ccccc2C1 [Aprindine], the “Binding affinity for the AGP A variant (S-disopyramide binding site)” value (“Binding affinity for the AGP A variant” below) [2] was “relatively high” and the “Effect on binding of tamsulosin” value (AGP F1/S variants) was “significantly decreased”.

For CC(C)NCC(O)COc1cccc2ccccc12 (centres unmarked) [propranolol], the “Inhibition of binding of warfarin” value (AGP F1/S variant mixture) was “markedly inhibited” and the “Inhibition of binding of S-disopyramide” value (AGP A variant) was “markedly inhibited”.

For CN(C)C(=O)C(CCN1CCC(O)(c2ccc(Cl)cc2)CC1)(c1ccccc1)c1ccccc1 [Loperamide], the “Inhibition of binding of S-disopyramide” value (AGP A variant) was “specifically inhibited”.

In the case of C=C[C@H]1C[N@@]2CC[C@H]1C[C@H]2[C@H](O)c1ccnc2ccc(OC)cc12 [Quinine], the “Binding affinity for the AGP A variant” value [2] was “relatively high”, the “Inhibition of binding of warfarin” value (AGP F1/S variant mixture) was “markedly inhibited” and the “Inhibition of binding of S-disopyramide” value (AGP A variant) was “markedly inhibited”.

In the case of CSc1ccc2c(c1)N(CCC1CCCCN1C)c1ccccc1S2 (centres unmarked) [Thioridazine], the “Binding affinity for the AGP A variant” value [2] was “relatively high”, the “Binding affinity … (S-warfarin binding site)” value [1] was “relatively high” and the “Effect on binding of tamsulosin” value (AGP F1/S variants) was “significantly decreased”. The “Binding to AGP” value (human AGP variants) was “bind strongly to AGP”, the “Inhibition of binding of warfarin” value (AGP F1/S variant mixture) was “markedly inhibited” and the “Inhibition of binding of S-disopyramide” value (AGP A variant) was “markedly inhibited”.

In the case of CC/C(=C(\c1ccccc1)c1ccc(OCCN(C)C)cc1)c1ccccc1 [tamoxifen], the “Binding to AGP” value (human AGP variants) is given as “bind strongly to AGP” and the “Inhibition of binding of S-disopyramide” value (AGP A variant) is given as “specifically inhibited”.

For CCOc1ccccc1OCCN[C@H](C)Cc1ccc(OC)c(S(N)(=O)=O)c1 [tamsulosin], the “Binding affinity … (S-warfarin binding site)” value [1] is listed as “relatively high”, the “AGP variant to which the drug binds” value (human AGP variants) is listed as “binds specifically to the F1/S variants” and the “Inhibition of binding of warfarin” value (AGP F1/S variant mixture) is listed as “specifically inhibited”.

For CC(C)N(CCC(C(N)=O)(c1ccccc1)c1ccccn1)C(C)C (centres unmarked) [disopyramide], the “AGP variant to which the drug binds” value (human AGP variants; separate AGP variants) is given as “bind specifically to the A variant”.
